System: E. coli BW25113 ΔtolC growth inhibition, OD615
Assay: growth inhibitors of E. coli tolC mutant, dose response, strain BW25113 ΔtolC::kan (AID 617)
In short: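 System – E. coli BW25113 ΔtolC::kan bacteria · Input – inoculum from 1:1000-diluted 1.5 h subculture · Buffer or medium – LB plus kanamycin · Compound – serial dilution series of compound · Timing – bacterial growth with compound for 20 h, 37 °C · Measured by – OD615 · Read-out basis – growth-inhibition IC50 from four-parameter logistic curve, bounds set to 0% and 100% · Benchmarks – chloramphenicol 30 µM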

Structure (SMILES) | IC50 [µM]
CCOC(=O)c1c(-c2ccc(OC)cc2)oc2ccc(OC(=O)N(C)C)cc12 | 12.9
Cc1cc(NC(=O)COC(=O)C(Nc2ccc(C(F)(F)F)cc2Cl)C(C)C)no1 (stereo not given) | 5.37
CCn1c(CNc2cccc(Cl)c2)nnc1SCC(=O)OC1CCCCC1 | 17.8
O=C(Nc1cccc(Cl)c1)N(CCCN1CCOCC1)Cc1ccccc1F | 7.19
CC(C)(C)C(=O)Cn1c(=N)n(Cc2ccccc2)c2ccccc21 | 17.2
Cc1cccnc1Nc1nc(-c2ccc(O)cc2O)cs1 | 17.8
CCCCCCC(=O)N1CCC(c2nc3c(nnn3Cc3ccccc3Cl)c(=O)[nH]2)CC1 | 6.36
CC1CCCCC1n1c(=S)[nH]c2ccccc2c1=O (stereo not given) | 5.91
CCc1ccccc1NS(=O)(=O)c1ccc(SC)cc1 | 41.6
Cc1nn(-c2ccccc2)c2sc(-c3n[nH]c(=S)o3)cc12 | 4.43
CCCCc1c(C)nn(-c2nnc3c4ccccc4n(CC)c3n2)c1C | 1.77
CCCCCCN=C(CC)c1c(O)n(CCCC)c(=O)[nH]c1=O | 11.8
COc1ccc(C(C)(C)C)cc1NC(=O)Nc1ccc2c(c1)OCO2 | 5.28
COC(=O)c1sccc1NC(=O)c1csc(C)c1 | 23.1
Cc1ccc2nc(NC(=O)CNS(=O)(=O)c3ccc(Br)s3)sc2c1 | 47.7
Cc1cccc(NC(=O)CSc2nnc(-c3cc(C)n(-c4ccccc4)c3C)o2)c1C | 14
Cn1c(=O)n(CCCOc2ccc(Cl)cc2)c2ccccc21 | 15.7
CCn1cc(C(=O)OC(C)C(=O)Nc2c(C)n(C)n(-c3ccccc3)c2=O)c(=O)c2ccc(C)nc21 (stereo not given) | 12.7
Cc1[nH]c2ccccc2c1NC(=O)CN1CCN(c2cccc(C(F)(F)F)c2)CC1 | 12.5
CC(C)N(Cc1nc(-c2ccc(Cl)cc2)no1)C(=O)c1cccs1 | 18.9
CCCCn1c(N2CCC(Cc3ccccc3)CC2)nc2c1c(=O)[nH]c(=O)n2C | 5.96
Cn1cccc1C(=O)Nc1nc(-c2ccccn2)cs1 | 2.42

Structure (SMILES) | IC50 [µM]
Cc1cccc(C)c1NC(=O)C(c1cccs1)N(Cc1ccco1)C(=O)Cn1nnc2ccccc21 (stereo not given) | 29.3
CCc1nc2ccccc2c(=O)n1NC(=O)c1c(O)c2ccccc2[nH]c1=O | 5.7
CCn1cc(C(=O)O)c(=O)c2cnc(N3CCN(C(=O)Nc4ccccc4)CC3)nc21 | 1.01
Cc1ccc(Cn2ccc(NC(=O)c3cc(CC(C)C)on3)n2)cc1 | 8.54
COc1ccc(-c2noc(C)c2-c2ccc3ccccc3n2)c(O)c1 | 8.91
CCn1c(SCC(=O)OC2CCCCC2)nc2ccccc2c1=O | 11.8
CCCCOc1ccc(S(=O)(=O)N2CCCCCC2)cc1 | 23.8
O=c1c2ccccc2n(Cc2ccc(F)cc2)c(=O)n1C1CCCC1 | 9.26
c1ccc(CSc2nnc(-c3ccco3)c(-c3ccco3)n2)cc1 | 11.1
O=C(c1noc2c1CCc1ccccc1-2)N1CCCc2ccccc21 | 12.2
Cc1ccc2c3c1C1(C(=O)N3C(C)(C)CC2C)C(C#N)=C(N)Oc2cc(O)ccc21 (stereo not given) | 2.96
COc1ccc(-c2[nH]ncc2-c2ccc3c(c2)OCCO3)c(O)c1 | 15.9
CC1CCCN(S(=O)(=O)c2ccc(NC(=O)Cn3nnc(-c4ccccc4F)n3)cc2)C1 (stereo not given) | 26.6
CCOC(=O)C1CN(c2cc3c(cc2F)c(=O)c(C(=O)O)cn3CC)OC1C(=O)OCC (stereo not given) | 0.81
CN(C)c1ccc(-c2nn3c(-c4ccncc4)nnc3s2)cc1 | 13.6
O=C(Nc1nc(-c2ccccn2)cs1)c1ccc(Cl)s1 | 0.13
CCOC(=O)c1cc(C)n(S(=O)(=O)c2ccc(C)cc2)c1C | 12.4
CC(C)c1ccc(OCc2ccc(C(=O)N3CCN(c4ccccn4)CC3)cc2)cc1 | 8.11
COc1ccc(NS(=O)(=O)c2cc(C)ccc2NC(=O)c2cc(C)oc2C)cc1 | 58.6
O=c1c2ccccc2nc(SCc2cn3ccsc3n2)n1-c1ccccc1F | 23.3
C=C(C)COc1ccc(-c2n[nH]c(C)c2Oc2ccccc2OC)c(O)c1 | 8.36
CC(=O)c1ccccc1OCC(O)CN1CCN(C(c2ccccc2)c2ccccc2)CC1 (stereo not given) | 14.1

Structure (SMILES) | IC50 [µM]
COc1ccc(Cn2nnnc2C(C(C)C)N2CCc3ccccc32)cc1 (stereo not given) | 12.7
Cc1cccn2c(=O)c3cc(C(=O)NCc4ccco4)c(=N)n(CCc4ccccc4)c3nc12 | 43.1
CCn1c(Cn2nnc(-c3ccccc3)n2)nnc1SCc1ccc(Cl)c(Cl)c1 | 7.77
COc1ccc(-n2cnc3cc(NCc4cccs4)ccc32)cc1 | 10.6
COc1ccc(C(C(O)C(=O)c2c[nH]c3ccccc23)N2CCN(c3ccc(OC)cc3)CC2)cc1 (stereo not given) | 11.3
COCCCN1C(=O)c2[nH]nc(-c3ccccc3O)c2C1c1ccc(Cl)cc1 (stereo not given) | 5.96
COc1ccc2c(c1)CCc1c(C(=O)N3CCc4ccccc4C3)noc1-2 | 5.76
CCCc1cc(-c2[nH]ncc2-c2ccc3c(c2)OCCCO3)c(O)cc1O | 5.48
Cc1ccc(SC/C(O)=C(\C#N)c2nc3ccccc3s2)cc1 | 1.03
Oc1c(C(c2ccco2)N2CCN(C(c3ccccc3)c3ccccc3)CC2)sc2ncnn12 (stereo not given) | 13.3
N=c1c2c(-c3ccccc3)c(-c3ccccc3)n(Cc3ccco3)c2ncn1Cc1ccco1 | 4.32
COc1ccc(CNC(=O)c2cc(-c3ccccc3OC)on2)cc1 | 56
CCOC(=O)c1cc2c(ccn2C)n1Cc1ccccc1C | 27.3
CCSc1nnc(NC(=O)c2ccccn2)s1 | 4.66
CCSc1nnc(NC(=O)CSc2nccn2-c2cccc(C)c2C)s1 | 5.29
COc1ccc(S(=O)(=O)Nc2ccc(S(=O)(=O)N3CCCCC3)cc2)cc1 | 15
CC1CCCCN1S(=O)(=O)c1ccc(C(=O)Nc2nnc(-c3cccs3)o2)cc1 (stereo not given) | 0.24
CSCCOC(=O)C1=C(C)NC(=O)CC1c1ccccc1Cl (stereo not given) | 22.9
Cc1ccccc1Cn1nc(C)c(NC(=O)c2noc3c2CC(C(C)(C)C)CC3)c1C (stereo not given) | 9.29
Cc1cc(Cl)cc(C)c1OCCCCn1ccnc1 | 15
O=C(CCn1c(=O)oc2ccccc21)N1CCN(C(c2ccccc2)c2ccccc2)CC1 | 29
CCSc1nnc(NC(=O)c2cccc(OCc3c(C)noc3C)c2)s1 | 10.8

Structure (SMILES) | IC50 [µM]
CCCCOC(=O)Nc1cc(C(=O)OC)ccc1C(=O)OC | 26.8
Clc1cccc(-c2nc3nc4ccccc4nc3n2Cc2ccco2)c1 | 15
CCOC(=O)c1cc2cc(-c3c(C(=O)OCC)oc4cc(O)cc(O)c4c3=O)ccc2o1 | 7.59
COc1cc(-c2nnc(SCc3ccccc3Cl)o2)cc(OC)c1OC | 10.2
N#Cc1nc(COc2ccccc2F)oc1NCCc1ccccc1 | 16.7
Cc1onc(-c2c(F)cccc2Cl)c1C(=O)Nc1nc2c(s1)CCCC2 | 19.4
CCCCCn1c(CN2CCN(c3cccc(Cl)c3)CC2)nc2c1c(=O)n(C)c(=O)n2C | 15.2
COc1ccc(CN(C(=O)CN2C(=O)C(C)Oc3ccccc32)C2CCCC2)c(OC)c1 (stereo not given) | 28.1
O=S(=O)(Nc1nc2ccccc2s1)c1ccc(Br)s1 | 3.88
O=C(c1ccc2c(=O)n(C3CCCC3)c(=S)[nH]c2c1)N1CCN(C2CCCCC2)CC1 | 15
COc1ccc(-c2nnc(NC(=O)c3ccc(S(=O)(=O)N4CCc5ccccc5C4)cc3)o2)cc1 | 0.22
N#Cc1nc(Cc2ccccc2)oc1NCc1ccccc1Cl | 4.79
c1coc(CNc2nc(N3CCCCC3)nc3ccccc23)c1 | 16.9
CCc1ccccc1N(CC)C(=O)CCc1nc(-c2ccc(C)cc2)no1 | 11.2
COc1ccc2nc(SCC(=O)N(C)C3CCCCC3)c(C#N)cc2c1 | 15.8
N#CCSc1nc2c(c(C3CC=CCC3)c1C#N)CCC2 (stereo not given) | 12.9
CCCc1nc(SCC(=O)N2CCCc3ccccc32)c2c(=O)n(C)c(=O)n(C)c2n1 | 11.6
CCCc1ccc(Oc2cn[nH]c2-c2ccc(O)c(C)c2O)cc1 | 1.84
CCCCn1c(NC(=O)c2ccccc2)c(C#N)c2nc3ccccc3nc21 | 2.79
Cc1ccc(-c2csc(N(CC3CCCO3)C(=O)c3ccco3)n2)cc1 (stereo not given) | 20.8
CCCCCC(=O)Nc1ccccc1N1CCN(c2ccccc2)CC1 | 20.6
Cc1nn(-c2ccccc2)c2sc(C(=O)N(CC(=O)NC(C)(C)C)Cc3ccco3)cc12 | 24.2

Structure (SMILES) | IC50 [µM]
O=c1cc(O)c2c(=O)n3c4c(cccc4c2o1)CCC3 | 2.82
Cc1nc(N2CCN(c3ccccc3)CC2)nc2c1C(=O)CCC2 | 26.6
Cc1ccc(/C(O)=C2\C(=O)C(=O)N(c3cc(C)on3)C2c2cccc(Br)c2)cc1 (stereo not given) | 13.8
CCOC(=O)N1CCc2c(sc(NC(=O)c3ccc(Cl)s3)c2C(N)=O)C1 | 5.13
Cc1cc(C2N=C(N)Nc3nc4ccccc4n32)c(C)n1-c1ccccc1Cl (stereo not given) | 6.74
CC1CCc2nc(NC(=O)c3cc(C(C)(C)C)nn3C)sc2C1 (stereo not given) | 12.4
O=C(CCSc1nnc2scc(-c3ccccc3)n12)Nc1nc(-c2ccccc2)ns1 | 16.6
C=C(C)COc1ccc(-c2[nH]ncc2Oc2ccccc2OCC)c(O)c1 | 6.14
CCOC(=O)Cc1nnc2c(Nc3ccc(Cl)cc3)nc3nonc3n12 | 3.75
Cc1cc(Nc2ccccc2)nc(-c2ccccc2O)n1 | 15.4
Cc1noc(NS(=O)(=O)c2ccc(NC(=O)Nc3ccc(Cl)c(Cl)c3)cc2)c1C | 4.51
O=S(=O)(Nc1nc2ccccc2nc1NCc1ccco1)c1ccc(Cl)cc1 | 4.77
CC(=O)OCC1=C(C(=O)O)N2C(=O)[C@@H](NC(=O)Cc3cccs3)[C@H]2SC1 | 1.01
CC(=O)Nc1cccc(NC(=O)CSc2ncc(-c3ccc(Cl)cc3)n2Cc2ccco2)c1 | 2.99
CCCCC(CC)CNC(=O)c1[nH]c(C)c(C(C)=O)c1C (stereo not given) | 1.28
N#Cc1cn(Cc2ccccc2)c2ccccc12 | 15.3
c1ccc(CN(Cc2ccco2)C(c2ccncc2)c2nnnn2C2CCCC2)cc1 (stereo not given) | 13.2
CCOc1ccc(-c2nc(C#N)c(N3CCCCCC3)o2)cc1 | 12.7
CCCCOC(=O)CSc1nnc(-c2ccc(Cl)cc2Cl)o1 | 19.4
COc1cccc(-c2nnc(NC(=O)c3ccc(S(=O)(=O)N4CCOCC4)cc3)o2)c1 | 0.99
CC(C)c1ccc(-c2nnn(Cc3nc4ccccc4s3)n2)cc1 | 22.8
Cc1cc(-c2ccco2)c(C#N)c2nc3ccccc3n12 | 9.09

— PubChem BioAssay AID617 (SRMLSC, 2007)
